ChEMBL document CHEMBL3526015, “Metabolism of the c-Fos/activator protein-1 inhibitor T-5224 by multiple human UDP-glucuronosyltransferase isoforms” (Drug Metab Dispos, 2011)

Key:
[1] = Substrate inhibition of T-5224 hydroxyl O-glucuronide formation in human intestinal microsomes after 10 to 60 mins by HPLC method; parameters: species or system Intestine, Microsome
How it was run: (§1)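 Pooled liver (0.5 mg protein/mL) or intestinal (0.25 mg protein/mL) microsomes in 50 mM Tris-HCl pH 7.5, 8 mM MgCl2, alamethicin, 2% DMSO. T-5224 at 1–50 μM, 5 min preincubation at 37°C, started with 2 mM UDPGA. Incubated 10 min, or 20 min for intestinal microsomes at 1–5 μM. Acetonitrile stop, glucuronides by HPLC at 290 nm. Triplicates fitted to a substrate-inhibition model.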

[2] = target: T1, UDP-glucuronosyltransferase 1A1 (Homo sapiens, UniProt P22309); assay: Drug metabolism assessed as human UGT1A1-mediated T-5224 acyl O-glucuronide formation at 10 uM […] in presence of beta-estradiol by HPLC method; format: ADME; conditions: recombinant enzyme
T1 sequence (P22309 whole entry): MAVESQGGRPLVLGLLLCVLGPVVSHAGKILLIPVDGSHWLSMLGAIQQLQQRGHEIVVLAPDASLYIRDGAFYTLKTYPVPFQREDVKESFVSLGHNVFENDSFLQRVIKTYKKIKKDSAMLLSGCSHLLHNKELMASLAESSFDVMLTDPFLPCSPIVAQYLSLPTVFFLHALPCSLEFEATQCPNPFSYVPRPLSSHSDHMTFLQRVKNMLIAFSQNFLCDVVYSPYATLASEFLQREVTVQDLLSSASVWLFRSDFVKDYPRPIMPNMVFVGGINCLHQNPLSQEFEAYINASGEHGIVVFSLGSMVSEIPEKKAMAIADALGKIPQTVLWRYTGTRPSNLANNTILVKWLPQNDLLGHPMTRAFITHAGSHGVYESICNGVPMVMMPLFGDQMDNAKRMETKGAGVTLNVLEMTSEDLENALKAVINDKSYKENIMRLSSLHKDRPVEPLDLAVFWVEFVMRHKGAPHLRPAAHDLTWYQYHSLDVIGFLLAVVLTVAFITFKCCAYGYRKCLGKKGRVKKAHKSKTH
How it was run: (§2)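 Pooled human liver microsomes or recombinant UGT1A1 were incubated with 10 μM T-5224, 2 mM UDPGA and β-estradiol at 0–500 μM (2% DMSO), in Tris-HCl/MgCl2/alamethicin buffer. Incubation was 10 min (liver microsomes) or 60 min (UGT1A1) at 37°C. G2/G3 were read by HPLC at 290 nm, as mean ± SD, n = 3.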

[3] = Drug metabolism assessed as human CYP2D6*1-mediated metabolite formation at 2 uM after 30 mins by HPLC method; format: ADME; conditions: 0.5 h
How it was run: (§3)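 Each recombinant human P450 was used at 50 pmol/mL with an NADPH-generating system and 2 μM 14C-T-5224 (0.5% DMSO final). Buffer was 100 mM Tris-HCl pH 7.5, except 100 mM potassium phosphate pH 7.4 for CYP2A6 and CYP2C9*1. Incubation ran 30 min at 37°C and was stopped with acetonitrile/methanol. Radioactive metabolite peaks were detected by C18 HPLC.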

[4] = Drug metabolism in human intestinal microsomes assessed as Vmax/Km ratio for T-5224 acyl O-glucuronide formation per mg protein after 10 to 60 mins by HPLC method; format: ADME, Intestine, Microsome
How it was run: (§4)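 Pooled liver microsomes (0.5 mg/mL) were incubated 10 min. Pooled intestinal microsomes (0.25 mg/mL) ran 10 min at T-5224 10–50 μM and 20 min at 1–5 μM. Buffer was 50 mM Tris-HCl pH 7.5 with 8 mM MgCl2, alamethicin and 2 mM UDPGA, at 37°C, in triplicate. Glucuronides G2/G3 were read by HPLC at 290 nm and fitted for Vmax/Km.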

Liver microsome [5] = assay: Drug metabolism in human liver microsomes assessed as T-5224 acyl O-glucuronide formation per mg protein after 10 to 60 mins by HPLC method; format: ADME; how it was run: as §4
[6] = Drug metabolism in human intestinal microsomes assessed as T-5224 hydroxyl O-glucuronide formation after 10 to 60 mins by HPLC method; format: ADME, Intestine, Microsome; how it was run: as §4
Cytochrome P450 2A6 = target: T2, Cytochrome P450 2A6 (Homo sapiens, UniProt P11509); assay: Drug metabolism assessed as human CYP2A6-mediated metabolite formation at 2 uM after 30 mins by HPLC method; format: ADME; conditions: recombinant enzyme, 0.5 h; how it was run: as §3
T2 sequence (P11509 whole entry): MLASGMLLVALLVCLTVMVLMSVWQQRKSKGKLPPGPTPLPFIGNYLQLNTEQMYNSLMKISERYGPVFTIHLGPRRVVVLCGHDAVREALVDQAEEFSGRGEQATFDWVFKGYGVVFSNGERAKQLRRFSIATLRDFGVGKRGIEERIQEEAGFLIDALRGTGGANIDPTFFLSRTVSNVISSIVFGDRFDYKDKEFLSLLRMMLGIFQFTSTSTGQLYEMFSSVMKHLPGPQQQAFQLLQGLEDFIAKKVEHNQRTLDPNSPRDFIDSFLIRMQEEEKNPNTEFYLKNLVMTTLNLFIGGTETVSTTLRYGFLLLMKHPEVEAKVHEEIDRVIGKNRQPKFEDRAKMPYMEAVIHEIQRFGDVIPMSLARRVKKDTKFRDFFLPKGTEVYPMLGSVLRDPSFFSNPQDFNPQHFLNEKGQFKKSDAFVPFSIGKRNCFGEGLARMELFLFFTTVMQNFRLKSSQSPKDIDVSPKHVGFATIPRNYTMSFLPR

Liver microsome [7] = assay: Substrate inhibition of T-5224 acyl O-glucuronide formation in human liver microsomes after 10 to 60 mins by HPLC method; how it was run: as §1
Liver microsome [8] = assay: Drug metabolism in human liver microsomes assessed as Vmax/Km ratio for T-5224 hydroxyl O-glucuronide formation per mg protein after 10 to 60 mins by HPLC method; format: ADME; how it was run: as §1
[9] = Drug metabolism assessed as human CYP2C9*1-mediated metabolite formation at 2 uM after 30 mins by HPLC method; format: ADME; conditions: 0.5 h; how it was run: as §3
[10] = target: T1, UDP-glucuronosyltransferase 1A1; assay: Drug metabolism assessed as human UGT1A1-mediated T-5224 hydroxyl O-glucuronide formation at 5 to 50 uM after 60 mins in presence of UDP-glucuronic acid by HPLC method; format: ADME; conditions: recombinant enzyme, 1 h
Liver microsome [11] = assay: Drug metabolism in pooled human liver microsomes assessed as T-5224 hydroxyl O-glucuronide formation in presence of UDPGA by LC-MS/MS method; format: ADME
[12] = target: T1, UDP-glucuronosyltransferase 1A1; assay: Drug metabolism assessed as human UGT1A1-mediated T-5224 acyl O-glucuronide formation at 5 to 50 uM after 60 mins in presence of UDP-glucuronic acid by HPLC method; format: ADME; conditions: recombinant enzyme, 1 h
Cytochrome P450 2E1 = Cytochrome P450 2E1 (Homo sapiens, UniProt P05181); assay: Drug metabolism assessed as human CYP2E1-mediated metabolite formation at 2 uM after 30 mins by HPLC method; format: ADME; conditions: recombinant enzyme, 0.5 h; how it was run: as §3
Cytochrome P450 2E1, sequence (P05181 whole entry): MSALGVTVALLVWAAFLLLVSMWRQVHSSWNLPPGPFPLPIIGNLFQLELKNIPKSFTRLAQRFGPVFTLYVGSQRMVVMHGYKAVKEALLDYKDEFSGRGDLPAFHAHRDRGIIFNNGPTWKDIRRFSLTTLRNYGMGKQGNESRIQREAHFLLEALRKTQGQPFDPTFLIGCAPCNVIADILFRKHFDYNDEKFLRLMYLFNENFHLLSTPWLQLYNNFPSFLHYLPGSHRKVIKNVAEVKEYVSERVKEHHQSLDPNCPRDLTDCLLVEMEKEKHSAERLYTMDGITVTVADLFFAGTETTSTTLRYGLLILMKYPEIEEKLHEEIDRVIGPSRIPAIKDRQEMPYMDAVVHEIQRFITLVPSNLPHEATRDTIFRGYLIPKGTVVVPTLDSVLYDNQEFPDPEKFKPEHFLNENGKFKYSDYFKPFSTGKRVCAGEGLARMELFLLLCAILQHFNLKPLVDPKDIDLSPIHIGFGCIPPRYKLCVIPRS

[13] = target: T1, UDP-glucuronosyltransferase 1A1; assay: Drug metabolism assessed as human UGT1A1-mediated T-5224 hydroxyl O-glucuronide formation at 10 uM […] in presence of beta-estradiol by HPLC method; format: ADME; conditions: recombinant enzyme; how it was run: as §2
Cytochrome P450 2C19 = Cytochrome P450 2C19 (Homo sapiens, UniProt P33261); assay: Drug metabolism assessed as human CYP2C19-mediated metabolite formation at 2 uM after 30 mins by HPLC method; format: ADME; conditions: recombinant enzyme, 0.5 h; how it was run: as §3
Cytochrome P450 2C19, sequence (P33261 whole entry): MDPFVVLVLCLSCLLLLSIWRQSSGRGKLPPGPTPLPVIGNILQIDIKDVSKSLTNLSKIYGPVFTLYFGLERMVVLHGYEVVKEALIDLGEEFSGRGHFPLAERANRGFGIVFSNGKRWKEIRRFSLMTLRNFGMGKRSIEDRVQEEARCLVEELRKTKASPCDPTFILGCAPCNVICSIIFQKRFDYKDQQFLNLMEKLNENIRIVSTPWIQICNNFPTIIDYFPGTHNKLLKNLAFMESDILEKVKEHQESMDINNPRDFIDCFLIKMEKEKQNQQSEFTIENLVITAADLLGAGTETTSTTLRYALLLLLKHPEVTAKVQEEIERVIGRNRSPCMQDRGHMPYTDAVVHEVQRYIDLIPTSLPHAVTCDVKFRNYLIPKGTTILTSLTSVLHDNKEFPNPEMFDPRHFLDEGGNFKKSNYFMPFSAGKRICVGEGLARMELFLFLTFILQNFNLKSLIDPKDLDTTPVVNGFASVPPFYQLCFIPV

- Ki [1]: 58 µM
- Drug metabolism [2]: metabolite_not_detected
- Drug metabolism [3]: metabolite_not_detected
- Vmax/Km [4]: 40.9 µL/min
- Vmax (Liver microsome [5]): 217 pmol/min
- Km [6]: 3.06 µM
- Drug metabolism (Cytochrome P450 2A6): metabolite_not_detected
- Ki (Liver microsome [7]): 13.2 µM
- Vmax/Km (Liver microsome [8]): 19.5 µL/min
- Drug metabolism [9]: metabolite_not_detected
- Drug metabolism [10]: metabolite_detected
- Drug metabolism (Liver microsome [11]): metabolite_detected
- Drug metabolism [12]: metabolite_detected
- Drug metabolism (Cytochrome P450 2E1): metabolite_not_detected
- Drug metabolism [13]: metabolite_detected
- Drug metabolism (Cytochrome P450 2C19): metabolite_not_detected
Structure (SMILES): O=C(O)CCc1cc(C(=O)c2ccc(OC3CCCC3)cc2O)ccc1OCc1ccc2c(O)noc2c1
